Compound activity (PubChem)
An excerpt weighted towards active compounds, which were near 1.8% of everything screened.
S1P2 ag: S1P2 receptor agonists, primary screen, cell-based | AID 729, 2007 | S1P2-expressing cell line, agonist reporter read-out | activation, % at 4.5 µM | Sphingosine 1-phosphate receptor 2 (Homo sapiens), O95136 | 97,000 compounds, 0.46% hits; in the data active means activation above about 16%;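 further: 0% = vehicle low control and 100% = maximal reference agonist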
Target sequence (O95136 whole entry, looked up): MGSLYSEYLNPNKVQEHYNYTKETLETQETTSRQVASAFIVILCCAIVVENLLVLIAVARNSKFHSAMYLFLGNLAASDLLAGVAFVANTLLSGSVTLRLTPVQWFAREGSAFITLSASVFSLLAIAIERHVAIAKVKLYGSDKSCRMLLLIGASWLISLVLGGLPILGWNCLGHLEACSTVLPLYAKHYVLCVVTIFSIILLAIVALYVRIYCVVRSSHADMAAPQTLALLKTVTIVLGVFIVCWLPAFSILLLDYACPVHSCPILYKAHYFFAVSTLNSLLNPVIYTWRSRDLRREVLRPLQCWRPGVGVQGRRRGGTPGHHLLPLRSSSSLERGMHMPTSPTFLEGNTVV
EphB4 ephrin blk: EphB4-ephrin-B2 interaction antagonists, primary screen, biochemical, TNYL-RAW peptide probe, fluorescence polarization; Ephrin type-B receptor 4 (Homo sapiens), P54760; EphB4 LBD / TNYL-RAW-Alexa532 peptide; inhibition, % at 7 µM; 97,000 compounds, 0.15% hits;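 active means inhibition above the screen-wide mean inhibition plus 3 SD, cut at about 15% in these data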;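 further: 0% = DMSO wells and 100% = excess unlabeled TNYL-RAW peptide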
S1P2 antag: human S1P2 receptor antagonists, primary screen, cell-based. cell-based S1P2 antagonist assay, inhibition at 5 uM. inhibition, % at 5 µM. AID 736, 2007. 97,000 compounds, 0.21% hits; in the data active means inhibition above about 45%;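 further: CRE beta-lactamase reporter cells expressing human S1P2 stimulated with S1P; 0% = agonist at EC80 alone and 100% = agonist plus reference antagonist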
GALR2 agonist: GALR2 receptor agonists, primary screen, cell-based | Galanin receptor type 2 (Homo sapiens), O43603 | GALR2-expressing cells, agonist activation read-out | activation, % (concentration not given with the values) | 140,000 compounds, 0.48% hits | AID 803, 2007; in the data active means activation above about 5%, passing the limit was not always enough;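 further: 0% = vehicle buffer wells and 100% = reference agonist at full effect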
GALR2 antag: GALR2 antagonists in receptor-expressing cells, primary screen | inhibition, % at 4 µM | 140,000 compounds, 0.39% hits | AID 828, 2007 | antagonist mode | Galanin receptor type 2 (Homo sapiens), O43603; in the data active means inhibition above about 27%;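 further: cells stimulated with galanin 1-16 at roughly its EC80; 0% = agonist challenge control and 100% = basal control without agonist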
Rev-RRE block: HIV-1 Rev-RRE binding inhibitors, primary screen, biochemical, FRET, protein-RNA interaction. inhibition, % at 8 µM. Rev peptide-RRE RNA binding. 97,000 compounds, 0.79% hits;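 active means inhibition above the screen-wide mean plus 3 SD, cut at about 35% in these data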;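 further: 0% = median DMSO wells and 100% = median Neomycin B control wells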
Target sequence (P05866 whole entry, looked up): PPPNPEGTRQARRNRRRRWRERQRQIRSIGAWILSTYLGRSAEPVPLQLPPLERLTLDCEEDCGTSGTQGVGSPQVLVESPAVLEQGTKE
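Test system – labelled RRE RNA duplex and labelled Rev peptide · Signal – fluorescein-to-Cy5 FRET, 480 nm excitation · Evaluation – % inhibition of FRET ratio versus controls · Benchmarks – DMSO low control, neomycin B high control · Incubation – 5 min RNA-compound premix plus 15 min binding step, 25 °C · Medium – HEPES pH 7.5 salt buffer with EDTA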
Numbers without * were called inactive; [ ] = dose if it differs, or a comment.

What do the screens show for `Cc1cc(C)c(S(=O)(=O)NCc2cn3c(C)csc3n2)cc1C`?
S1P2 ag: -3.4; EphB4 ephrin blk: 19.4*; S1P2 antag: 11.8; GALR2 agonist: -2.8; GALR2 antag: -1.3; Rev-RRE block: 9.8

How did Cc1ccc(S(=O)(=O)c2c(N)n(Cc3ccco3)c3nc4ccccc4nc23)cc1 do in these assays?
S1P2 ag: -1.3; EphB4 ephrin blk: 0.8; S1P2 antag: 2.5; GALR2 agonist: 0.3; GALR2 antag: -2.4; Rev-RRE block: 59.5*

What do the screens show for `C=CCn1c(N)c(C(=O)Nc2ccccc2)c2nc3ccccc3nc21`?
GALR2 agonist: 8.1*; GALR2 antag: -9.0

Results for COC(=O)Cn1c(=NC(=O)c2sc3ccccc3c2Cl)sc2cc(S(N)(=O)=O)ccc21 ?
GALR2 agonist: 0.0; GALR2 antag: 0.9

Results for Cc1[nH]nc(N=CC2=C(O)CC(c3ccco3)CC2=O)c1-c1ccccc1 (centres undefined) ?
S1P2 ag: 0.6; EphB4 ephrin blk: -2.5; S1P2 antag: -6.4; GALR2 agonist: 0.1; GALR2 antag: 3.3; Rev-RRE block: -1.6

Results for CCOC(=O)c1c(NC(=O)CSc2n[nH]c(CNc3ccccc3)n2)sc(C)c1C ?
S1P2 ag: -1.8; EphB4 ephrin blk: -11.9; S1P2 antag: -16.3; GALR2 agonist: -0.1; GALR2 antag: -2.0; Rev-RRE block: 1.5

Results for O=C(NNC(=S)NC1CCCCC1)c1sc2ccccc2c1Cl ?
GALR2 agonist: 0.2; GALR2 antag: 8.5

How did Cc1c(-n2cc(C(=O)c3cc(Br)ccc3O)cc(C#N)c2=O)c(=O)n(-c2ccccc2)n1C do in these assays?
S1P2 ag: 0.0; EphB4 ephrin blk: 2.5; S1P2 antag: -27.6; GALR2 agonist: -0.9; GALR2 antag: -4.6; Rev-RRE block: 74.3*[fluorescence artefact?]

What do the screens show for `CCCn1c2ccccc2c2nnc(SC(CC)C(=O)Nc3cc(C)on3)nc21` (centres undefined)?
S1P2 ag: 29.7*; EphB4 ephrin blk: -8.4; S1P2 antag: -37.5; GALR2 agonist: 0.5; GALR2 antag: -5.8; Rev-RRE block: 7.6

What do the screens show for `CC(=O)Nc1ccc(S(=O)(=O)N[C@@H](C)C(=O)OCc2ccc(Cl)cc2)cc1`?
GALR2 agonist: -2.3; GALR2 antag: 5.7

How did COCCCNC(=O)c1c(N)n(/N=C/c2cccs2)c2nc3ccccc3nc12 do in these assays?
GALR2 agonist: 20.4*; GALR2 antag: -11.7

How did CCc1ccc(-c2nc(NC(=S)NC(=O)c3cccs3)sc2C)cc1 do in these assays?
S1P2 ag: 17.2*; EphB4 ephrin blk: 4.5; S1P2 antag: -4.5; GALR2 agonist: -2.3; GALR2 antag: -4.0; Rev-RRE block: 1.7

How did COc1ccc(C2C3=C(Nc4ncnn42)c2ccccc2CCC3)cc1 (centres undefined) do in these assays?
S1P2 ag: -4.5; EphB4 ephrin blk: -2.5; S1P2 antag: 10.3; GALR2 agonist: -2.1; GALR2 antag: 4.9; Rev-RRE block: 1.7

How did C1CCN(CCCNC2C3CC4CC(C3)CC2C4)C1 (centres undefined) do in these assays?
GALR2 agonist: -0.4; GALR2 antag: -4.5

Results for O=C(Nc1ccccc1Sc1ccccc1)c1ccccc1F ?
S1P2 ag: -1.4; EphB4 ephrin blk: 16.4*; S1P2 antag: -2.1; GALR2 agonist: 0.5; GALR2 antag: -8.3; Rev-RRE block: 13.9

What do the screens show for `Cc1cccc(C)c1NC(=O)COc1ccc2c(C)c(Cc3ccccc3)c(=O)oc2c1`?
GALR2 agonist: -1.5; GALR2 antag: 4.6

What do the screens show for `Cc1ccc(Nc2nnc(SCC(=O)NCCN3C(=O)CSC3=O)s2)cc1C`?
GALR2 agonist: -0.3; GALR2 antag: 12.7

How did CNc1nnc(-c2cc3ccccc3oc2=O)s1 do in these assays?
S1P2 ag: -1.3; EphB4 ephrin blk: 1.4; S1P2 antag: 16.5; GALR2 agonist: -0.9; GALR2 antag: -2.8; Rev-RRE block: 52.3*

How did CCN(CC)c1ccc(/C=C(\C#N)C(=O)c2ccc(Br)cc2)cc1 do in these assays?
GALR2 agonist: -0.1; GALR2 antag: -5.6

What do the screens show for `O=C(Nc1ccccc1)Nc1cc(Cl)cc(Cl)c1`?
S1P2 ag: -3.5; EphB4 ephrin blk: -0.2; S1P2 antag: -16.6; GALR2 agonist: -1.9; GALR2 antag: 20.9; Rev-RRE block: 10.6

What do the screens show for `CCCCNS(=O)(=O)c1ccc(NC(=O)C(Sc2ccccc2)c2ccccc2)cc1` (centres undefined)?
GALR2 agonist: -1.4; GALR2 antag: 5.6

Results for COc1ccc(NC(=O)c2cccs2)cc1 ?
S1P2 ag: -5.5; EphB4 ephrin blk: 2.1; S1P2 antag: 1.3; GALR2 agonist: -1.6; GALR2 antag: 19.4; Rev-RRE block: 8.1

Results for Cc1cc(C)cc(NCCC#N)c1 ?
GALR2 agonist: -0.1; GALR2 antag: 10.2

How did O=C(N/N=C/c1cc(Br)ccc1O)C(=O)Nc1ccccc1OC(F)(F)C(F)F do in these assays?
S1P2 ag: -5.8; EphB4 ephrin blk: -2.6; S1P2 antag: -8.2; GALR2 agonist: -0.2; GALR2 antag: 2.6; Rev-RRE block: 48.6*

Results for CCOCCCn1c(=NC(C)=O)c(C(=O)OCC)cc2c(=O)n3ccccc3nc21 ?
S1P2 ag: 18.8*; EphB4 ephrin blk: -3.1; S1P2 antag: -40.1; GALR2 agonist: 7.8*; GALR2 antag: 0.1; Rev-RRE block: 1.8

Results for COCCNC(=O)c1c(N)n(-c2ccccc2)c2nc3ccccc3nc12 ?
S1P2 ag: 5.5; EphB4 ephrin blk: 1.8; S1P2 antag: -16.7; GALR2 agonist: 4.9*; GALR2 antag: 1.8; Rev-RRE block: 3.3

Results for CCCNC1=CC(=O)CC(C)(C)C1 ?
GALR2 agonist: -1.2; GALR2 antag: 1.8

Results for COc1ccc(OCCCC(=O)Nc2cc([N+](=O)[O-])ccc2C)cc1 ?
S1P2 ag: -1.3; EphB4 ephrin blk: 2.2; S1P2 antag: 15.9; GALR2 agonist: -1.0; GALR2 antag: -12.8; Rev-RRE block: 8.6

How did O=C(CSc1nnc(CCCO)n1-c1ccccc1)Nc1nccs1 do in these assays?
GALR2 agonist: -1.4; GALR2 antag: 7.6

Results for O=S1(=O)C=C(Sc2nc3ccccc3s2)c2ccccc21 ?
GALR2 agonist: -0.2; GALR2 antag: 73.6*

What do the screens show for `CCOC(=O)c1c(NC(=O)CSc2n[nH]c(-c3ccco3)n2)sc(C)c1C`?
S1P2 ag: 23.5*; EphB4 ephrin blk: -2.1; S1P2 antag: -12.3; GALR2 agonist: -1.8; GALR2 antag: -6.3; Rev-RRE block: 2.3
